Source: ChEMBL document CHEMBL3992493, “New approach of delivering cytotoxic drugs towards CAIX expressing cells: A concept of dual-target drugs” (Eur J Med Chem, 2017)
pIC50, pKi: −log10 of the molar value. Activity calls are given as the source filed them. The rule behind the calls is not given here.

Assays:
MDCK [1] = assay: Cytotoxicity against MDCK cells expressing carbonic anhydrase 9 assessed as reduction in cell viability at 50 nM after 72 hrs under anoxic condition by Alamar blue assay; assay type: functional, cell-based; settings: Canis lupus familiaris
Outline: (§1)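 ATR inhibitor without irradiation: MDCK CAIX+ or scrambled-control CAIX− cells were preconditioned 24 h at ≤0.02% O2 (anoxia) or 21% O2. Compound was added in 0.5% DMSO for 72 h, then washed off. Cells regrew 72 h under normoxia, followed by 2 h alamarBlue conversion. Viability is relative to control.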

MDCK [2] = assay: Cytotoxicity against carbonic anhydrase 9 knockdown MDCK cells assessed as reduction in cell viability at 50 nM pretreated for 72 hrs followed by 72 hrs incubation under normoxic condition by Alamar blue assay; assay type: cell-based, Canis lupus familiaris; settings: dog, 0.05 µM; outline: as §1
MDCK [3] = assay: Cytotoxicity against MDCK cells expressing carbonic anhydrase 9 assessed as reduction in cell viability at 50 nM pretreated for 72 hrs followed by 72 hrs incubation under normoxic condition by Alamar blue assay; assay type: functional, cell-based; settings: Canis lupus familiaris; outline: as §1
MDCK [4] = assay: Cytotoxicity against MDCK cells expressing carbonic anhydrase 9 assessed as reduction in cell viability at 50 nM pretreated for 1 hr followed by 4 Gy irradiation under anoxic condition by Alamar blue assay; assay type: functional, cell-based; settings: Canis lupus familiaris
Outline: (§2)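 ATR inhibitor plus radiation: MDCK CAIX+/CAIX− cells were preconditioned 24 h under normoxia (21% O2) or anoxia (≤0.02% O2). Compound in 0.5% DMSO was added 1 h before X-irradiation, 2 Gy normoxic or 4 Gy anoxic. Total compound exposure was 72 h, then washout and 72 h normoxic regrowth. Readout was 2 h alamarBlue conversion, as relative viability.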

MDCK [5] = assay: Cytotoxicity against carbonic anhydrase 9 knockdown MDCK cells assessed as reduction in cell viability at 50 nM after 72 hrs under anoxic condition by Alamar blue assay; assay type: cell-based, Canis lupus familiaris; settings: dog, 0.05 µM; outline: as §1
MDCK [6] = assay: Cytotoxicity against MDCK cells expressing carbonic anhydrase 9 assessed as reduction in cell viability at 50 nM pretreated for 1 hr followed by 2 Gy irradiation under normoxic condition by Alamar blue assay; assay type: functional, cell-based; settings: Canis lupus familiaris; outline: as §2
Carbonic anhydrase 12 = Carbonic anhydrase 12 (Homo sapiens, UniProt O43570); assay: Binding affinity to recombinant human carbonic anhydrase 12 after 15 mins by stopped-flow CO2 hydration assay
Sequence of Carbonic anhydrase 12 (O43570 whole entry): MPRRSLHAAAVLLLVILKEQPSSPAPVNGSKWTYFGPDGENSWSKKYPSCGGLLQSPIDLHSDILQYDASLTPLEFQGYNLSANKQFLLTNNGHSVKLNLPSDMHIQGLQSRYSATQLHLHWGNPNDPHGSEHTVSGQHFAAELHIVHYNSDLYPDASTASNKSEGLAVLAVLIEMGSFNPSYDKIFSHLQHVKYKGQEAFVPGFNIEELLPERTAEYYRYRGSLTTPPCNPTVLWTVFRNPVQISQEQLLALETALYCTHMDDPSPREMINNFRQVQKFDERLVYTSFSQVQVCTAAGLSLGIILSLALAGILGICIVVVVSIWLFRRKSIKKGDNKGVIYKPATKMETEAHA

Carbonic anhydrase 9 = Carbonic anhydrase 9 (Homo sapiens, UniProt Q16790); assay: Binding affinity to recombinant human carbonic anhydrase 9 after 15 mins by stopped-flow CO2 hydration assay
MDCK [7] = assay: Cytotoxicity against carbonic anhydrase 9 knockdown MDCK cells assessed as reduction in cell viability at 50 nM pretreated for 1 hr followed by 4 Gy irradiation under anoxic condition by Alamar blue assay; assay type: cell-based, Canis lupus familiaris; settings: dog, 0.05 µM; outline: as §2
Carbonic anhydrase 2 = Carbonic anhydrase 2 (Homo sapiens, UniProt P00918); assay: Binding affinity to recombinant human carbonic anhydrase 2 after 15 mins by stopped-flow CO2 hydration assay
Carbonic anhydrase 1 = Carbonic anhydrase 1 (Homo sapiens, UniProt P00915); assay: Binding affinity to recombinant human carbonic anhydrase 1 after 15 mins by stopped-flow CO2 hydration assay
Sequence of Carbonic anhydrase 1 (P00915 whole entry): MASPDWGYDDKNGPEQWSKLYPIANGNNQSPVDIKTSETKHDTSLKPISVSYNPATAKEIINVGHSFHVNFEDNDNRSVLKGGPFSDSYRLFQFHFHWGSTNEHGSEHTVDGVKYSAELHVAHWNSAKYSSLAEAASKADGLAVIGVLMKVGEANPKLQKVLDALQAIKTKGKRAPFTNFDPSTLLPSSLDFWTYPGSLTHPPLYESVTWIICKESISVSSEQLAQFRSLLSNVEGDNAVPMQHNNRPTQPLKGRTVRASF

MDCK [8] = assay: Cytotoxicity against carbonic anhydrase 9 knockdown MDCK cells assessed as reduction in cell viability after 72 hrs under hypoxic condition by Alamar blue assay; assay type: cell-based; settings: Canis lupus familiaris
MDCK [9] = assay: Cytotoxicity against MDCK cells expressing carbonic anhydrase 9 assessed as reduction in cell viability after 72 hrs under normoxic condition by Alamar blue assay; assay type: functional, cell-based; settings: Canis lupus familiaris
MDCK [10] = assay: Cytotoxicity against carbonic anhydrase 9 knockdown MDCK cells assessed as reduction in cell viability after 72 hrs under normoxic condition by Alamar blue assay; assay type: cell-based; settings: Canis lupus familiaris
[11] = Cytotoxicity against carbonic anhydrase 9 knockdown MDCK cells assessed as surviving fraction incubated for 24 hrs measured after 7 days under normoxic condition by methylene blue staining based clonogenic survival assay; assay type: cell-based, Canis lupus familiaris; settings: dog, read-out: Survival
Outline: (§3)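 Confluent, high-density MDCK CAIX+/CAIX− cells, to allow CAIX-dependent medium acidification. Drug or vehicle (0.5% DMSO) for 24 h under normoxia (21% O2) or hypoxia (0.2% O2). Cells then trypsinised and reseeded in triplicate at known numbers, grown 7 days. Colonies fixed and stained with 0.4% methylene blue in 70% ethanol. Surviving fraction normalised to vehicle. Three independent biological repeats.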

MDCK [12] = assay: Cytotoxicity against MDCK cells expressing carbonic anhydrase 9 assessed as reduction in cell viability after 72 hrs under hypoxic condition by Alamar blue assay; assay type: functional, cell-based; settings: Canis lupus familiaris
MDCK [13] = assay: Cytotoxicity against MDCK cells expressing carbonic anhydrase 9 assessed as surviving fraction incubated for 24 hrs measured after 7 days under hypoxic condition by methylene blue staining based clonogenic survival assay; assay type: functional, Canis lupus familiaris; outline: as §3
MDCK [14] = assay: Cytotoxicity against MDCK cells expressing carbonic anhydrase 9 assessed as reduction in cell viability incubated for 24 hrs measured after 7 days under hypoxic condition by methylene blue staining based clonogenic survival assay; assay type: functional; settings: Canis lupus familiaris
Outline: (§4)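 Clonogenic assay: confluent, high-density MDCK CAIX+/CAIX− cells were exposed to drug for 24 h at 0.2% or 21% O2. Cells were then trypsinized and reseeded in triplicate at known numbers. Colonies grew 7 days and were fixed/stained with 0.4% methylene blue in 70% ethanol. Surviving fraction was normalized to 0.5% DMSO vehicle; three independent biological repeats.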

MDCK [15] = assay: Cytotoxicity against MDCK cells expressing carbonic anhydrase 9 assessed as reduction in cell viability incubated for 24 hrs measured after 7 days under normoxic condition by methylene blue staining based clonogenic survival assay; assay type: functional; settings: Canis lupus familiaris; outline: as §4
MDCK [16] = assay: Cytotoxicity against carbonic anhydrase 9 knockdown MDCK cells assessed as reduction in cell viability incubated for 24 hrs measured after 7 days under hypoxic condition by methylene blue staining based clonogenic survival assay; parameters: species or system Canis lupus familiaris; settings: dog; outline: as §4
MDCK [17] = assay: Cytotoxicity against carbonic anhydrase 9 knockdown MDCK cells assessed as reduction in cell viability incubated for 24 hrs measured after 7 days under normoxic condition by methylene blue staining based clonogenic survival assay; parameters: species or system Canis lupus familiaris; settings: dog; outline: as §4
HCT-116 [18] = assay: Effect on mitochondrial respiration in carbonic anhydrase 9 knockdown human HCT116 cells assessed as reduction in oxygen consumption rate at 0.5 mM after 24 hrs under hypoxic condition […]; assay type: ADME, cell-based; settings: hct-116, 24 h, 500 µM
Outline: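 HCT116 cells with constitutive CAIX knockdown or scrambled control were seeded at 1.5×10^4 cells/well and kept 18 h at 0.2% O2. Medium was then switched to DMEM with 25 mM glucose, 4 mM glutamine and 1 mM pyruvate, 60 min before assay, in a CO2-free incubator at 37 °C. Seahorse XF96 oxygen consumption rate was read at baseline and after injection of drug or PBS vehicle. Values were normalized to BCA protein.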

HCT-116 [19] = assay: Effect on mitochondrial respiration in carbonic anhydrase 9 knockdown human HCT116 cells assessed as reduction in oxygen consumption rate at 2 mM […]; assay type: cell-based; settings: hct-116, 2000 µM
HCT-116 [20] = assay: Effect on mitochondrial respiration in human HCT116 cells expressing carbonic anhydrase 9 assessed as reduction in oxygen consumption rate at 2 mM […]; assay type: functional, cell-based

| SMILES | pKi (Carbonic anhydrase 12) | pKi (Carbonic anhydrase 9) | pKi (Carbonic anhydrase 2) | pKi (Carbonic anhydrase 1) | pIC50 (MDCK [8]) | pIC50 (MDCK [9]) | pIC50 (MDCK [10]) | pIC50 (MDCK [12]) | also measured |
| --- | --- | --- | --- | --- | --- | --- | --- | --- | --- |
| CNCc1ccc(-c2cc(-c3nc(-c4ccc(S(=O)(=O)C(C)C)cc4)cnc3NS(N)(=O)=O)on2)cc1 | < 4.30 | < 4.30 | < 4.30 | < 4.30 |  |  |  |  | Activity (MDCK [1]): Active; Activity (MDCK [2]): Toxic; Activity (MDCK [3]): Active; Activity (MDCK [4]): inactive; Activity (MDCK [5]): Toxic; Activity (MDCK [6]): inactive; Activity (MDCK [7]): Non-Toxic |
| Cn1nnc2c(C(=O)NOS(N)(=O)=O)ncn2c1=O | < 4.30 | < 4.30 | < 4.30 | < 4.30 | 3.00 | < 3.00 | 3.14 | < 3.00 | viability at 24 h [11]: 46.1%; Survival (MDCK [13]): 26.1% |
| Cn1nnc2c(C(N)=O)ncn2c1=O [TEMOZOLOMIDE] | < 4.30 | < 4.30 | < 4.30 | < 4.30 | 3.00 | < 3.00 | 3.11 | < 3.00 | Activity (MDCK [14]): Active; Activity (MDCK [15]): Active; Activity (MDCK [16]): Toxic; Activity (MDCK [17]): Toxic |
| [H]/N=C(/N)N/C(=N/[H])NCCc1ccccc1 [PHENFORMIN] | < 4.30 | < 4.30 | < 4.30 | < 4.30 |  |  |  |  | Activity (HCT-116 [18]): Toxic |
| Cl.N=C(N)NC(=N)NCCc1ccc(S(N)(=O)=O)cc1 |  | 7.69 |  |  |  |  |  |  | Activity (HCT-116 [19]): Non-Toxic; Activity (HCT-116 [20]): inactive |
